Assay results as given in ChEMBL document CHEMBL4837219, “Chemical modification of NSC12 leads to a specific FGF-trap with antitumor activity in multiple myeloma” (Eur J Med Chem, 2021).
Calls of active or inactive are those of the source. The rule behind the calls is not given here.

Tests used:
KMS-11 [1] = assay: Trapping activity at FGF in human KMS-11 cells assessed as inhibition of FGFR3 phosphorylation at 6 uM measured after 6 hrs by western blot analysis; format: cell-based
Method in brief: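 KMS-11 cells treated for 6 h with compound at 6.0 µM, then lysed in NP-40 buffer containing orthovanadate and protease inhibitors. Phospho-FGFR3 detected by western blot with anti-phospho-Y724 antibody, using β-actin or α-tubulin as loading control. Result expressed as % inhibition of FGFR3 phosphorylation by densitometry.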

KMS-11 [2] = assay: Antiproliferative activity against human KMS-11 cells assessed as reduction in cell viability incubated for 48 hrs by propidium iodide staining-based flow cytometric analysis; format: functional; conditions: KMS-11, 48 h
Method in brief: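 KMS-11 cells (maintained in RPMI1640 with 10% heat-inactivated FBS and 2.0 mM glutamine) exposed to increasing concentrations of compound for 48 h. Viable PI-negative cells counted by flow cytometry using the analyzer's absolute counting function. IC50 is the concentration giving 50% inhibition of proliferation, taken as the mean of at least 2 experiments run in triplicate.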

[3] = Total plasma concentration in NOD-SCID mouse at 7.5 mg/kg, ip measured after 90 mins by HPLC/MS/MS analysis; format: ADME, organism-based
Method in brief: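 A single 7.5 mg/kg i.p. dose given to eight-week-old NOD/SCID mice (n = 4). Blood collected at 90 min. Plasma treated with acetonitrile containing internal standard (1:2) to precipitate protein, centrifuged, and the supernatant analyzed by C18 gradient HPLC-MS/MS in ESI-negative MRM mode. Calibration in spiked blank plasma, linear over 1–1000 nM, LOQ 1 nM. Values are mean ± SEM.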

U-266 [4] = assay: Antiproliferative activity against human U-266 cells assessed as reduction in cell viability incubated for 48 hrs by propidium iodide staining-based flow cytometric analysis; format: functional; conditions: U-266, 48 h
Method in brief: (§1)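 Myeloma cells kept at low passage in RPMI1640 with 10% heat-inactivated FBS and 2.0 mM glutamine, Mycoplasma-tested, authenticated. Exposed to increasing concentrations of test compound for 48 h. Viable cells counted as propidium iodide-negative by flow cytometry with absolute counts. IC50 = concentration halving proliferation; mean of at least 2 experiments in triplicate.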

[5] = target: T1, Estrogen receptor (Homo sapiens) (UniProt P03372); assay: Displacement of [3H]estradiol from human full length recombinant ERalpha expressed in baculovirus-infected Sf9 cells at 50 uM incubated for 120 mins by radiometric scintillation counting analysis
T1 sequence (whole entry): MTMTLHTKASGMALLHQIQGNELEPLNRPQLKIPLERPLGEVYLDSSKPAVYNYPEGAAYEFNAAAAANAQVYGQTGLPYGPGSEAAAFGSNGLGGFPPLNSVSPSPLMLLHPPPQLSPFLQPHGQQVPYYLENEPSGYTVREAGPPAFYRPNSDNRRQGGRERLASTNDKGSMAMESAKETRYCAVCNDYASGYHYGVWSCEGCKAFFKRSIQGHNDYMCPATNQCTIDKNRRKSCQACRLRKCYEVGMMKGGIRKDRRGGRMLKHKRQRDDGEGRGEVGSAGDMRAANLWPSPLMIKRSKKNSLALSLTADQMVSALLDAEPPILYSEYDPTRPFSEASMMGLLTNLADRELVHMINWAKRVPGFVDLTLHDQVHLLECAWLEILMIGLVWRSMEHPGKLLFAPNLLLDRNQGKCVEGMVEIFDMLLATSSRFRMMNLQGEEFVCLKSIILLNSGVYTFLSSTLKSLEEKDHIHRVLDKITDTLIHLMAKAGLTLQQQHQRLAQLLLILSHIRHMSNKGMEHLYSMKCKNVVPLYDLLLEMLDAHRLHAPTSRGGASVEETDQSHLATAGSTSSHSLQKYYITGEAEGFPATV
Method in brief: (§2)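 Radioligand competition binding to human ERα or ERβ, run as an outsourced panel assay. Readout is % inhibition of specific [3H]estradiol binding at 5.0 and 50 µM compound. Run in duplicate, and the mean of the duplicates is reported.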

[6] = target: Estrogen receptor beta (Homo sapiens) (UniProt Q92731); assay: Displacement of [3H]estradiol from human full length recombinant ERbeta expressed in baculovirus-infected Sf9 cells at 50 uM incubated for 120 mins by radiometric scintillation counting analysis; method in brief: as §2
OPM-2 [7] = assay: Antiproliferative activity against human OPM-2 cells assessed as reduction in cell viability incubated for 48 hrs by propidium iodide staining-based flow cytometric analysis; format: functional; conditions: OPM-2, 48 h; method in brief: as §1
RPMI-8226 [8] = assay: Trapping activity at FGF in human RPMI-8226 cells assessed as inhibition of FGFR3 phosphorylation at 6 uM measured after 6 hrs by westernblot analysis; format: cell-based
Method in brief: (§3)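 Cells cultured in RPMI1640 with 10% FBS and 2.0 mM glutamine, then treated 6 h with 6 µM compound. Washed in cold PBS and lysed in NP-40 buffer (20 mM Tris-HCl pH 8, 1 mM orthovanadate, protease inhibitors). Bradford used to normalize protein. Blots probed for phospho-FGFR3 (Y724), with β-actin or α-tubulin as loading control; percent inhibition read by densitometry.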

OPM-2 [9] = assay: Trapping activity at FGF in human OPM-2 cells assessed as inhibition of FGFR3 phosphorylation at 6 uM measured after 6 hrs by westernblot analysis; format: cell-based; method in brief: as §3
KMS-11 [10] = assay: Antitumor activity against human KMS-11 cells xenografted in NOD-SCID mouse assessed as tumor growth inhibition at 7.5 mg/kg, ip administered every other day measured at day 17 post-tumor implantation by caliper analysis; format: functional, organism-based
Method in brief: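 Female NOD/SCID mice, six to eight weeks old, injected s.c. with 5 × 10^6 KMS-11 cells in PBS. Once tumors were palpable (10 days), mice were randomized and given 7.5 mg/kg i.p. every other day, with DMSO as vehicle control; n = 5 per group. Tumor volume from caliper measurements, V = (D × d²)/2. Tumors excised and weighed at day 17.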

[11] = target: Estrogen receptor beta (Homo sapiens) (UniProt Q92731); assay: Displacement of [3H]estradiol from human full length recombinant ERbeta expressed in baculovirus-infected Sf9 cells at 5 uM incubated for 120 mins by radiometric scintillation counting analysis; method in brief: as §2
[12] = target: T1, Estrogen receptor (Homo sapiens); assay: Displacement of [3H]estradiol from human full length recombinant ERalpha expressed in baculovirus-infected Sf9 cells at 5 uM incubated for 120 mins by radiometric scintillation counting analysis; method in brief: as §2
[13] = target: Fibroblast growth factor 2 (Homo sapiens, UniProt P09038); assay: Binding affinity to FGF2 (unknown origin) by sensor chip immobilization based surface plasmon resonance analysis
RPMI-8226 [14] = assay: Antiproliferative activity against human RPMI-8226 cells assessed as reduction in cell viability incubated for 48 hrs by propidium iodide staining-based flow cytometric analysis; format: functional; conditions: RPMI-8226, 48 h; method in brief: as §1
U-266 [15] = assay: Trapping activity at FGF in human U-266 cells assessed as inhibition of FGFR3 phosphorylation at 6 uM measured after 6 hrs by westernblot analysis; format: cell-based; method in brief: as §3

Estrogen receptor beta (Homo sapiens), sequence (Q92731 whole entry): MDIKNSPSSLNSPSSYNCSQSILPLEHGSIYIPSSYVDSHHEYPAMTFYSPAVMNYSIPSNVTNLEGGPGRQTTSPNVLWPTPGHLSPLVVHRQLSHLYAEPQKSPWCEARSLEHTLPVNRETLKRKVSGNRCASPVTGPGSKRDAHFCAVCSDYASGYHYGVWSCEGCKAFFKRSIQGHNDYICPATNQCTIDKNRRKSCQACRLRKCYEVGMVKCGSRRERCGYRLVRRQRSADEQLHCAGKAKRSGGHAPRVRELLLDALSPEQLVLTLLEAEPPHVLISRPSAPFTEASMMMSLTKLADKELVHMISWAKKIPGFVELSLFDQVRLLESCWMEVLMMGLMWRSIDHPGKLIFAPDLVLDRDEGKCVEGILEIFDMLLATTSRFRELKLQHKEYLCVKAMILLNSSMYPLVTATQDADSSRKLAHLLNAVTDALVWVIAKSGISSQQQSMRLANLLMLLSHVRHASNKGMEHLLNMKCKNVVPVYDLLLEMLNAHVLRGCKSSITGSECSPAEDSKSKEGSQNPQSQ
Fibroblast growth factor 2, sequence (P09038 143-288 limits assumed): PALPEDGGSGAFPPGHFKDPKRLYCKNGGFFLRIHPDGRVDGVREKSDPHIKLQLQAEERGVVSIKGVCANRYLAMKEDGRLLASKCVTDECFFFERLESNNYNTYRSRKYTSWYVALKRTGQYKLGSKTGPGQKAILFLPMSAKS

Compound | inhibition (KMS-11 [1]) | other results
C[C@]12CC[C@H]3[C@@H](CC=C4CC(=NO)CC[C@@]43C)[C@@H]1CC[C@@H]2[C@@H](O)CC(O)(C(F)(F)F)C(F)(F)F | 51% | –
C[C@]12CC[C@H]3[C@@H](CC=C4C[C@@H](O)CC[C@@]43C)[C@@H]1CC[C@@H]2C(O)CC(O)c1ccccc1 (stereo in doubt; 11c) | 28% | –
C[C@]12CC[C@H]3[C@@H](CC=C4C[C@@H](O)CC[C@@]43C)[C@@H]1CC[C@@H]2C(O)CC(O)c1ccccn1 (stereo in doubt; 14a) | 26% | –
C[C@]12CC[C@H]3[C@@H](CC=C4C[C@@H](O)CC[C@@]43C)[C@@H]1CC[C@@H]2C(O)CC(O)c1ccccn1 (stereo in doubt; 14b) | 34% | –
C[C@]12CC[C@H](O)C[C@@H]1CC[C@@H]1[C@@H]2CC[C@]2(C)[C@@H]([C@@H](O)CC(O)(C(F)(F)F)C(F)(F)F)CC[C@@H]12 | 89% | IC50 (KMS-11 [2]): 2.9 µM
C[C@]12CC[C@H]3[C@@H](CC=C4C[C@@H](O)CC[C@@]43C)[C@@H]1CC[C@@H]2[C@@H](O)CC(=O)O | 41% | –
C[C@]12CC[C@H]3[C@@H](CC=C4C[C@@H](OCCO)CC[C@@]43C)[C@@H]1CC[C@@H]2[C@@H](O)CC(O)(C(F)(F)F)C(F)(F)F | 71% | –
C[C@]12CC[C@H]3[C@@H](CC=C4C/C(=N\O)CC[C@@]43C)[C@@H]1CC[C@@H]2[C@H](O)CC(O)(C(F)(F)F)C(F)(F)F | 80% | –
C[C@]12CCC(=O)C[C@@H]1CC[C@@H]1[C@@H]2CC[C@]2(C)[C@@H]([C@@H](O)CC(O)(C(F)(F)F)C(F)(F)F)CC[C@@H]12 | 82% | –
C[C@]12CC[C@H]3[C@@H](CC=C4C[C@@H](O)CC[C@@]43C)[C@@H]1CC[C@@H]2[C@H](O)CC(O)(C(F)(F)F)C(F)(F)F | inactive | concentration at 1.5 h [3]: 93.1 nM
C[C@]12CC[C@H](O)C[C@@H]1CC[C@@H]1[C@@H]2CC[C@]2(C)[C@@H]([C@H](O)CC(O)(C(F)(F)F)C(F)(F)F)CC[C@@H]12 | inactive | –
C[C@]12CC[C@H]3[C@@H](CC=C4C[C@@H](OC(=O)CN)CC[C@@]43C)[C@@H]1CC[C@@H]2[C@@H](O)CC(O)(C(F)(F)F)C(F)(F)F | 93% | IC50 (KMS-11 [2]): 5.6 µM
C[C@]12CC[C@H]3[C@@H](CC=C4CC(=O)CC[C@@]43C)[C@@H]1CC[C@@H]2[C@H](O)CC(O)(C(F)(F)F)C(F)(F)F | 69% | –
CC(C)(O)C[C@@H](O)[C@H]1CC[C@H]2[C@@H]3CC=C4C[C@@H](O)CC[C@]4(C)[C@H]3CC[C@]12C | 32% | –
C[C@]12CC[C@H]3[C@@H](CC=C4C[C@@H](O)CC[C@@]43C)[C@@H]1CC[C@@H]2[C@@H](O)CC(N)=O | 17% | –
C[C@]12CC[C@H]3[C@@H](CC=C4C/C(=N/O)CC[C@@]43C)[C@@H]1CC[C@@H]2[C@H](O)CC(O)(C(F)(F)F)C(F)(F)F | 58% | –
C[C@]12CC[C@H]3[C@@H](CC=C4C[C@@H](O)CC[C@@]43C)[C@@H]1CC[C@@H]2[C@@H](O)CCO | 57% | –
C[C@]12CCC(=O)C[C@@H]1CC[C@@H]1[C@@H]2CC[C@]2(C)[C@@H]([C@H](O)CC(O)(C(F)(F)F)C(F)(F)F)CC[C@@H]12 | 99% | IC50 (U-266 [4]): 5.4 µM; inhibition [5]: 0%; inhibition [6]: 17.6%; IC50 (OPM-2 [7]): 6.6 µM; Activity (RPMI-8226 [8]): Active; Activity (OPM-2 [9]): Active; Activity (KMS-11 [10]): Active; inhibition [11]: 4.3%; concentration at 1.5 h [3]: 525 nM; inhibition [12]: 0%; IC50 (KMS-11 [2]): 2.4 µM; Kd [13]: 30.5 µM; IC50 (RPMI-8226 [14]): 6.6 µM; Activity (U-266 [15]): Active
CC(C)(O)C[C@H](O)[C@H]1CC[C@H]2[C@@H]3CC=C4C[C@@H](O)CC[C@]4(C)[C@H]3CC[C@]12C | 46% | –
C[C@]12CC[C@H]3[C@@H](CC=C4C[C@@H](O)CC[C@@]43C)[C@@H]1CC[C@@H]2[C@H](O)CC(=O)O | 80% | –
C[C@]12CC[C@H]3[C@@H](CC=C4CC(=O)CC[C@@]43C)[C@@H]1CC[C@@H]2[C@@H](O)CC(O)(C(F)(F)F)C(F)(F)F | 91% | IC50 (KMS-11 [2]): 3.4 µM
C[C@]12CC[C@H]3[C@@H](CC=C4C[C@@H](O[C@@H]5O[C@H](CO)[C@@H](O)[C@H](O)[C@H]5O)CC[C@@]43C)[C@@H]1CC[C@@H]2[C@@H](O)CC(O)(C(F)(F)F)C(F)(F)F | 100% | IC50 (KMS-11 [2]): 4 µM
C[C@]12CC[C@H]3[C@@H](CC=C4C[C@@H](O)CC[C@@]43C)[C@@H]1CC[C@@H]2[C@H](O)CC(N)=O | 44% | –
C[C@]12CC[C@H]3[C@@H](CC=C4C[C@@H](O)CC[C@@]43C)[C@@H]1CC[C@@H]2C(O)CC(O)c1ccccc1 (stereo in doubt; 11a) | 49% | –
C[C@]12CC[C@H]3[C@@H](CC=C4C[C@@H](OCCO)CC[C@@]43C)[C@@H]1CC[C@@H]2[C@H](O)CC(O)(C(F)(F)F)C(F)(F)F | 85% | IC50 (KMS-11 [2]): 7.7 µM
C[C@]12CC[C@H]3[C@@H](CC=C4C[C@@H](O)CC[C@@]43C)[C@@H]1CC[C@@H]2[C@@H](O)CC(O)(C(F)(F)F)C(F)(F)F | 81% | inhibition [5]: 83.3%; inhibition [6]: 91.9%; Activity (KMS-11 [10]): Active; inhibition [11]: 74.9%; concentration at 1.5 h [3]: 360 nM; inhibition [12]: 60.8%; IC50 (KMS-11 [2]): 3.4 µM
C[C@]12CC[C@H]3[C@@H](CC=C4C[C@@H](O)CC[C@@]43C)[C@@H]1CC[C@@H]2C(O)CC(O)c1ccccc1 (stereo in doubt; 11b) | 68% | –
C[C@]12CC[C@H]3[C@@H](CC=C4C[C@@H](O[C@@H]5O[C@H](CO)[C@@H](O)[C@H](O)[C@H]5O)CC[C@@]43C)[C@@H]1CC[C@@H]2[C@H](O)CC(O)(C(F)(F)F)C(F)(F)F | inactive | –
C[C@]12CC[C@H]3[C@@H](CC=C4C[C@@H](O)CC[C@@]43C)[C@@H]1CC[C@@H]2[C@H](O)CCO | inactive | –
